Source: ChEMBL document CHEMBL4052588, “Design of a Biased Potent Small Molecule Inhibitor of the Bromodomain and PHD Finger-Containing (BRPF) Proteins Suitable for Cellular and in Vivo Studies” (J Med Chem, 2017)

Assays:
[1] = molecular target: T1, Bromodomain-containing protein 1 (Homo sapiens, UniProt O95696); experiment: Inhibition of human His tagged BRPF2 incubated for 30 mins followed by addition of biotinylated peptide and further incubation for 30 mins measured by AlphaScreen assay
T1 sequence (O95696 whole entry): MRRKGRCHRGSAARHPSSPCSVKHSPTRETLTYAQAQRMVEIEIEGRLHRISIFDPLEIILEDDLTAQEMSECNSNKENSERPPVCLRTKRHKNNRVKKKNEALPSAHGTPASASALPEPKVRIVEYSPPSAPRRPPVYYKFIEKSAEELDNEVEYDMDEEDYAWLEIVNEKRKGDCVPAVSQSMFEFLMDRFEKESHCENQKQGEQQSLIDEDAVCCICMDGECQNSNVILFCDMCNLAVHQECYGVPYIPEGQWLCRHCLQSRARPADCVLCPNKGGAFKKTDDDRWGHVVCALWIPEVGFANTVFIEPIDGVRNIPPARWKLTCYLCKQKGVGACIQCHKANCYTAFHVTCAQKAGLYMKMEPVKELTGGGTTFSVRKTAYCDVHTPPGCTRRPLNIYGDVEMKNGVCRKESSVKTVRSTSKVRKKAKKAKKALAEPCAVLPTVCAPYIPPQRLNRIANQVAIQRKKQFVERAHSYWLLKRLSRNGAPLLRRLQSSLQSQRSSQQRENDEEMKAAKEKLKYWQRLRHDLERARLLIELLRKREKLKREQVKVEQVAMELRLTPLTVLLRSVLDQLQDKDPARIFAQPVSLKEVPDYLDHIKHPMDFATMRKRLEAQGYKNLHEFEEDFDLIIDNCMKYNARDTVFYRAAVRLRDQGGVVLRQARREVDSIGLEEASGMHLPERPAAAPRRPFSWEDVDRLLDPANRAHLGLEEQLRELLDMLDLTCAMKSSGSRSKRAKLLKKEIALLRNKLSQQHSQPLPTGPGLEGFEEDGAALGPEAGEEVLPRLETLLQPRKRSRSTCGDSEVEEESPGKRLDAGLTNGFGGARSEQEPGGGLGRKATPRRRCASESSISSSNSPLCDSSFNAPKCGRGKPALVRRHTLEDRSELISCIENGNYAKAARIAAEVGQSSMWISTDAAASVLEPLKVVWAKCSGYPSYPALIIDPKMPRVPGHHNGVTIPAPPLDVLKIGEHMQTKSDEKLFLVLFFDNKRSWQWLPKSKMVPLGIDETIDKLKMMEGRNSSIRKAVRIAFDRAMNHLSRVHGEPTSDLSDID

[2] = molecular target: T1, Bromodomain-containing protein 1; experiment: Binding affinity to human BRPF2 by isothermal titration calorimetry
[3] = molecular target: T2, Bromodomain and PHD finger-containing protein 3 (Homo sapiens, UniProt Q9ULD4); experiment: Binding affinity to human BRPF3 by isothermal titration calorimetry
T2 sequence (Q9ULD4 whole entry): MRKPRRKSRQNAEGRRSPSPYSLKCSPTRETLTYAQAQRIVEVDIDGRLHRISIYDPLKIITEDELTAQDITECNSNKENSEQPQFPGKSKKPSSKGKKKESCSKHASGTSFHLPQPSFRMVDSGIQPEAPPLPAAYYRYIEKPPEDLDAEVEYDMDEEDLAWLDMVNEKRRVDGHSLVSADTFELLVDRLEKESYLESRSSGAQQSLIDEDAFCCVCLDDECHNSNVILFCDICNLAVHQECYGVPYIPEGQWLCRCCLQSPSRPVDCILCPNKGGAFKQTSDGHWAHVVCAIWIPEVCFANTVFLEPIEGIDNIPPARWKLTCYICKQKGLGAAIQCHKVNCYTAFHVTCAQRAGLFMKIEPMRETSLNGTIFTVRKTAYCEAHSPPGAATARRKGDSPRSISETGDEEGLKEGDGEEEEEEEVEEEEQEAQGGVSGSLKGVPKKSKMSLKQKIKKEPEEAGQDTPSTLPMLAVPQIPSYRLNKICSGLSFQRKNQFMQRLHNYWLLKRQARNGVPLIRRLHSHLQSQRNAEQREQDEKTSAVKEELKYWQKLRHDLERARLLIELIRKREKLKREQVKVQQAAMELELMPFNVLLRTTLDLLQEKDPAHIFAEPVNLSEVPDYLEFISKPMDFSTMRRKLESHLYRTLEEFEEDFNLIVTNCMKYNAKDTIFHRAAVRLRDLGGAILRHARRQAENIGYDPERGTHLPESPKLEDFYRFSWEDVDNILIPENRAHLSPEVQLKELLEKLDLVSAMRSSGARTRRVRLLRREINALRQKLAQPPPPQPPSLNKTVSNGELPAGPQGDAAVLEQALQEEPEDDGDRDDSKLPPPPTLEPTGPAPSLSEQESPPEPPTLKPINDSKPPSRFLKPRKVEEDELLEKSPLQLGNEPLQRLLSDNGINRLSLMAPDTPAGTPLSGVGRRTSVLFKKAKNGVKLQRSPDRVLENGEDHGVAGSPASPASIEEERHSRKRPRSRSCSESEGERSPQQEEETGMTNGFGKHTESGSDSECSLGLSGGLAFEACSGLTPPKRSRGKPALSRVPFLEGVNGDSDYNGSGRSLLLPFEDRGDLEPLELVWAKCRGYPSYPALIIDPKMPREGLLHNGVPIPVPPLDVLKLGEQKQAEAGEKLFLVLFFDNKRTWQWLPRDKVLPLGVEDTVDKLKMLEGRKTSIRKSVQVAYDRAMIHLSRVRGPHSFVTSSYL

[4] = Apparent permeability from basolateral to apical side in human Caco2 cells at 10 uM after 2 hrs by LC-MS/MS analysis; type: ADME, cell-based; settings: Caco-2
SW48 = experiment: Growth inhibition of human SW48 cells after 72 hrs; type: functional; settings: SW48, 72 h
NUGC-4 = experiment: Growth inhibition of human NUGC4 cells after 72 hrs; type: functional; settings: NUGC-4, 72 h
HepG2 = experiment: Growth inhibition of human HepG2 cells after 72 hrs; type: functional; settings: HepG2, 72 h
LoVo = experiment: Growth inhibition of human LoVo cells after 72 hrs; type: functional
SNU-5 = experiment: Growth inhibition of human SNU5 cells after 72 hrs; type: functional; settings: SNU-5, 72 h
RKO = experiment: Growth inhibition of human RKO cells after 72 hrs; type: functional
OCI-LY19 = experiment: Growth inhibition of human OCI-LY19 cells after 72 hrs; type: functional; settings: OCI-LY19, 72 h
IM-9 = experiment: Growth inhibition of human IM9 cells after 72 hrs; type: functional; settings: IM-9, 72 h
SW-620 = experiment: Growth inhibition of human SW620 cells after 72 hrs; type: functional; settings: SW-620, 72 h
[5] = Intrinsic clearance in mouse liver microsomes; type: ADME, microsome; settings: read-out: CLH
[6] = Tmax in CD-1 mouse blood at 3 mg/kg, po; type: ADME, organism-based; settings: whole blood
Method in brief: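 Female CD-1 mice (n = 3), single dosing: intravenous 1.0 mg/kg, or oral 3.0 mg/kg given as a suspension. Blood levels were followed over time to derive clearance, volume of distribution, elimination half-life, Cmax, Tmax, AUC0−∞, oral bioavailability and fraction absorbed.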

[7] = molecular target: SWI/SNF-related matrix-associated actin-dependent regulator of chromatin subfamily A member 2 (Homo sapiens, UniProt P51531); experiment: Inhibition of human SMARCA2A expressed in Escherichia coli BL21 after 1 hr by BROMOscan assay
Chain of SWI/SNF-related matrix-associated actin-dependent regulator of chromatin subfamily A member 2 (P51531 whole entry): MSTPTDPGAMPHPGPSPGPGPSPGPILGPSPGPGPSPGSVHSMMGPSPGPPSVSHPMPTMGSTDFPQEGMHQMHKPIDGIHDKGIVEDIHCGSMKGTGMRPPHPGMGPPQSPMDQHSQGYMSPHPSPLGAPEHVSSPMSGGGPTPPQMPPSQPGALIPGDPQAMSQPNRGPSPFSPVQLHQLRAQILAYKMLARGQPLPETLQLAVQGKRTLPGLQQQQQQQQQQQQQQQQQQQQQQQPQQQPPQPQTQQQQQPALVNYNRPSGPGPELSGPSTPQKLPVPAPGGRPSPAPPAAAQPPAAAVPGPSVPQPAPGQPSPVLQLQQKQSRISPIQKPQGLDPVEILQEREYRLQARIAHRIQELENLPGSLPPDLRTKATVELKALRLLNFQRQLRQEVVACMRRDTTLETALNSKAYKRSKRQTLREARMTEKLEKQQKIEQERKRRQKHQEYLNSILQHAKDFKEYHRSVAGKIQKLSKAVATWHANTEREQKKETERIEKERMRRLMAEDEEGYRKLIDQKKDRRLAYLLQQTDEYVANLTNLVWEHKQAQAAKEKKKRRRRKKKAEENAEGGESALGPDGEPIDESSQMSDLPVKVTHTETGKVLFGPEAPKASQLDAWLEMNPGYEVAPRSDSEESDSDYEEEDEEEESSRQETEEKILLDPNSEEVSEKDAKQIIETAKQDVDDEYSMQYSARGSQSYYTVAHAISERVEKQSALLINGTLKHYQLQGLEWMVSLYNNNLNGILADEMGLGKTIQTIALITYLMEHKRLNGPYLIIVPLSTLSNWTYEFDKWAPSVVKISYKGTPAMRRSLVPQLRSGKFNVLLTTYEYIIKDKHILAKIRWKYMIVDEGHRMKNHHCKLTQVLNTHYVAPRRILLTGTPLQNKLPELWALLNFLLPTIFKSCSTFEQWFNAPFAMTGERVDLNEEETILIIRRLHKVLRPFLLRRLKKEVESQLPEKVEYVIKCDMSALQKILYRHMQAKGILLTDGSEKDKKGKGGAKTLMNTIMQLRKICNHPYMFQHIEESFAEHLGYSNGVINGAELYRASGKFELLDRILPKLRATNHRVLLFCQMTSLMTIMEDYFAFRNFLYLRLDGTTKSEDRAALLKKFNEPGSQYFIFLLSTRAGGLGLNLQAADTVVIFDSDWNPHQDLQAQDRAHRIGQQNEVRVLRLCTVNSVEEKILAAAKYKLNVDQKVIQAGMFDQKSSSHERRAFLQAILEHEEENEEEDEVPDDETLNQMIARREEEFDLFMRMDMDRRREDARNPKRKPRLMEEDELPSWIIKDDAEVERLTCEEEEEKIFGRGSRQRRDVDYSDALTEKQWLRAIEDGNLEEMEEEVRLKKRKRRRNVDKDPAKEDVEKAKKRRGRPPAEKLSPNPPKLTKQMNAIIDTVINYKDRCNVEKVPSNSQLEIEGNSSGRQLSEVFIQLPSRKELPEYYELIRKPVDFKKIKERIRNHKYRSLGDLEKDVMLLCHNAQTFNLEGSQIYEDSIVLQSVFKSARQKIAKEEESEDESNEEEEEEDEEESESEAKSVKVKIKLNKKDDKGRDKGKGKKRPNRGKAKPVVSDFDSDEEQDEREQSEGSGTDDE

Cc1cc2cc(NS(=O)(=O)c3ccc(C#N)cc3)ccc2n(C)c1=O
IC50 [1]: 760 nM | Kd [2]: 210 nM | Kd [3]: 940 nM | Papp B→A at 2 h, 10 µM [4]: 50 ×10⁻⁶ cm/s | GI50 (SW48): 1000 to 10000 nM | GI50 (NUGC-4): 1000 to 10000 nM | GI50 (HepG2): 1000 to 10000 nM | GI50 (LoVo): 1000 to 10000 nM | GI50 (SNU-5): 1000 to 10000 nM | GI50 (RKO): 1000 to 10000 nM | GI50 (OCI-LY19): 1000 to 10000 nM | GI50 (IM-9): 1000 to 10000 nM | GI50 (SW-620): 1000 to 10000 nM | microsomal CLint [5]: 14 µL/min/mg | Tmax [6]: 1 h

CCc1cc2cc(NS(=O)(=O)c3ccc(C#N)cc3)ccc2n(CC)c1=O
IC50 [7]: 77000 nM
